ChEMBL document CHEMBL1140929, “Synthesis and evaluation of 18F-labeled 2-phenylbenzothiazoles as positron emission tomography imaging agents for amyloid plaques in Alzheimer's disease” (J Med Chem, 2009)

Assays:
[1] = system: Liver; experiment: Biodistribution in NMRI mouse liver assessed per gram of tissue at 3.7 MBq/mL, iv after 60 mins by gamma counting; type: ADME, organism-based; conditions: in vivo, 1 h
How it was run: (§1)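 Male NMRI mice (30-40 g) anaesthetised with 0.1 mL ip Hypnorm (fentanyl citrate 63 µg/mL, fluanisone 2 mg/mL). Each received 0.1 mL of HPLC-purified 18F tracer, diluted in 0.9% NaCl to 3.7 MBq/mL (ethanol ≤10%, THF ≤0.02%), via tail vein. Killed by decapitation at 2 or 60 min; blood and organs weighed and γ-counted. Background-corrected, expressed as %ID or %ID/g.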

[2] = Biodistribution in NMRI mouse spleen/pancreas at 3.7 MBq/mL, iv after 2 mins by gamma counting; type: ADME, organism-based; conditions: in vivo; how it was run: as §1
[3] = system: Cerebellum; experiment: Biodistribution in NMRI mouse cerebellum at 3.7 MBq/mL, iv after 60 mins by gamma counting; type: ADME, organism-based; conditions: in vivo, 1 h; how it was run: as §1
[4] = system: Liver; experiment: Biodistribution in NMRI mouse liver at 3.7 MBq/mL, iv after 2 mins by gamma counting; type: ADME, organism-based; conditions: in vivo; how it was run: as §1
[5] = system: Cerebellum; experiment: Biodistribution in NMRI mouse cerebellum at 3.7 MBq/mL, iv after 2 mins by gamma counting; type: ADME, organism-based; conditions: in vivo; how it was run: as §1
[6] = system: Lung; experiment: Biodistribution in NMRI mouse lung assessed per gram of tissue at 3.7 MBq/mL, iv after 2 mins by gamma counting; type: ADME, organism-based; conditions: in vivo; how it was run: as §1
[7] = Biodistribution in NMRI mouse spleen/pancreas at 3.7 MBq/mL, iv after 60 mins by gamma counting; type: ADME, organism-based; conditions: in vivo, 1 h; how it was run: as §1
[8] = system: Cerebellum; experiment: Biodistribution in NMRI mouse cerebellum assessed per gram of tissue at 3.7 MBq/mL, iv after 2 mins by gamma counting; type: ADME, organism-based; conditions: in vivo; how it was run: as §1
[9] = Biodistribution in NMRI mouse spleen/pancreas assessed per gram of tissue at 3.7 MBq/mL, iv after 2 mins by gamma counting; type: ADME, organism-based; conditions: in vivo; how it was run: as §1
[10] = system: Blood; experiment: Biodistribution in NMRI mouse blood at 3.7 MBq/mL, iv after 60 mins by gamma counting; type: ADME, organism-based; conditions: in vivo, 1 h; how it was run: as §1
[11] = system: Kidney; experiment: Biodistribution in NMRI mouse kidney assessed per gram of tissue at 3.7 MBq/mL, iv after 60 mins by gamma counting; type: ADME, organism-based; conditions: in vivo, 1 h; how it was run: as §1
[12] = system: Kidney; experiment: Biodistribution in NMRI mouse kidney assessed per gram of tissue at 3.7 MBq/mL, iv after 2 mins by gamma counting; type: ADME, organism-based; conditions: in vivo; how it was run: as §1
[13] = system: Kidney; experiment: Biodistribution in NMRI mouse kidney at 3.7 MBq/mL, iv after 2 mins by gamma counting; type: ADME, organism-based; conditions: in vivo; how it was run: as §1
[14] = system: Blood; experiment: Biodistribution in NMRI mouse blood assessed per gram of tissue at 3.7 MBq/mL, iv after 2 mins by gamma counting; type: ADME, organism-based; conditions: in vivo; how it was run: as §1
[15] = system: Kidney; experiment: Biodistribution in NMRI mouse kidney at 3.7 MBq/mL, iv after 60 mins by gamma counting; type: ADME, organism-based; conditions: in vivo, 1 h; how it was run: as §1
[16] = system: Heart; experiment: Biodistribution in NMRI mouse heart at 3.7 MBq/mL, iv after 60 mins by gamma counting; type: ADME, organism-based; conditions: in vivo, 1 h; how it was run: as §1
[17] = system: Lung; experiment: Biodistribution in NMRI mouse lung at 3.7 MBq/mL, iv after 60 mins by gamma counting; type: ADME, organism-based; conditions: in vivo, 1 h; how it was run: as §1
[18] = Biodistribution in NMRI mouse cerebrum assessed per gram of tissue at 3.7 MBq/mL, iv after 2 mins by gamma counting; type: ADME, organism-based; conditions: in vivo; how it was run: as §1
[19] = system: Lung; experiment: Biodistribution in NMRI mouse lung assessed per gram of tissue at 3.7 MBq/mL, iv after 60 mins by gamma counting; type: ADME, organism-based; conditions: in vivo, 1 h; how it was run: as §1
[20] = system: Heart; experiment: Biodistribution in NMRI mouse heart assessed per gram of tissue at 3.7 MBq/mL, iv after 60 mins by gamma counting; type: ADME, organism-based; conditions: in vivo, 1 h; how it was run: as §1
[21] = Biodistribution in NMRI mouse urine at 3.7 MBq/mL, iv after 2 mins by gamma counting; type: ADME, organism-based; conditions: in vivo; how it was run: as §1
[22] = Biodistribution in NMRI mouse cerebrum at 3.7 MBq/mL, iv after 2 mins by gamma counting; type: ADME, organism-based; conditions: in vivo; how it was run: as §1
[23] = system: Stomach; experiment: Biodistribution in NMRI mouse stomach at 3.7 MBq/mL, iv after 60 mins by gamma counting; type: ADME, organism-based; conditions: in vivo, 1 h; how it was run: as §1
[24] = system: Blood; experiment: Biodistribution in NMRI mouse blood assessed per gram of tissue at 3.7 MBq/mL, iv after 60 mins by gamma counting; type: ADME, organism-based; conditions: in vivo, 1 h; how it was run: as §1
[25] = system: Liver; experiment: Biodistribution in NMRI mouse liver at 3.7 MBq/mL, iv after 60 mins by gamma counting; type: ADME, organism-based; conditions: in vivo, 1 h; how it was run: as §1
[26] = system: Liver; experiment: Biodistribution in NMRI mouse liver assessed per gram of tissue at 3.7 MBq/mL, iv after 2 mins by gamma counting; type: ADME, organism-based; conditions: in vivo; how it was run: as §1
[27] = system: Cerebellum; experiment: Biodistribution in NMRI mouse cerebellum assessed per gram of tissue at 3.7 MBq/mL, iv after 60 mins by gamma counting; type: ADME, organism-based; conditions: in vivo, 1 h; how it was run: as §1
[28] = system: Heart; experiment: Biodistribution in NMRI mouse heart assessed per gram of tissue at 3.7 MBq/mL, iv after 2 mins by gamma counting; type: ADME, organism-based; conditions: in vivo; how it was run: as §1
[29] = system: Heart; experiment: Biodistribution in NMRI mouse heart at 3.7 MBq/mL, iv after 2 mins by gamma counting; type: ADME, organism-based; conditions: in vivo; how it was run: as §1
[30] = Biodistribution in NMRI mouse urine at 3.7 MBq/mL, iv after 60 mins by gamma counting; type: ADME, organism-based; conditions: in vivo, 1 h; how it was run: as §1
[31] = system: Intestine; experiment: Biodistribution in NMRI mouse intestine at 3.7 MBq/mL, iv after 2 mins by gamma counting; type: ADME, organism-based; conditions: in vivo; how it was run: as §1
[32] = Biodistribution in NMRI mouse cerebrum assessed per gram of tissue at 3.7 MBq/mL, iv after 60 mins by gamma counting; type: ADME, organism-based; conditions: in vivo, 1 h; how it was run: as §1
[33] = system: Stomach; experiment: Biodistribution in NMRI mouse stomach at 3.7 MBq/mL, iv after 2 mins by gamma counting; type: ADME, organism-based; conditions: in vivo; how it was run: as §1
[34] = Biodistribution in NMRI mouse cerebrum at 3.7 MBq/mL, iv after 60 mins by gamma counting; type: ADME, organism-based; conditions: in vivo, 1 h; how it was run: as §1
[35] = system: Blood; experiment: Biodistribution in NMRI mouse blood at 3.7 MBq/mL, iv after 2 mins by gamma counting; type: ADME, organism-based; conditions: in vivo; how it was run: as §1
[36] = Biodistribution in NMRI mouse spleen/pancreas assessed per gram of tissue at 3.7 MBq/mL, iv after 60 mins by gamma counting; type: ADME, organism-based; conditions: in vivo, 1 h; how it was run: as §1
[37] = system: Intestine; experiment: Biodistribution in NMRI mouse intestine at 3.7 MBq/mL, iv after 60 mins by gamma counting; type: ADME, organism-based; conditions: in vivo, 1 h; how it was run: as §1
[38] = target: Amyloid-beta precursor protein (Homo sapiens, UniProt P05067); experiment: Displacement of [125I]IMPY from beta-amyloid plaques in Alzheimer's disease patient brain homogenate; type: tissue-based
Sequence of Amyloid-beta precursor protein (P05067 whole entry): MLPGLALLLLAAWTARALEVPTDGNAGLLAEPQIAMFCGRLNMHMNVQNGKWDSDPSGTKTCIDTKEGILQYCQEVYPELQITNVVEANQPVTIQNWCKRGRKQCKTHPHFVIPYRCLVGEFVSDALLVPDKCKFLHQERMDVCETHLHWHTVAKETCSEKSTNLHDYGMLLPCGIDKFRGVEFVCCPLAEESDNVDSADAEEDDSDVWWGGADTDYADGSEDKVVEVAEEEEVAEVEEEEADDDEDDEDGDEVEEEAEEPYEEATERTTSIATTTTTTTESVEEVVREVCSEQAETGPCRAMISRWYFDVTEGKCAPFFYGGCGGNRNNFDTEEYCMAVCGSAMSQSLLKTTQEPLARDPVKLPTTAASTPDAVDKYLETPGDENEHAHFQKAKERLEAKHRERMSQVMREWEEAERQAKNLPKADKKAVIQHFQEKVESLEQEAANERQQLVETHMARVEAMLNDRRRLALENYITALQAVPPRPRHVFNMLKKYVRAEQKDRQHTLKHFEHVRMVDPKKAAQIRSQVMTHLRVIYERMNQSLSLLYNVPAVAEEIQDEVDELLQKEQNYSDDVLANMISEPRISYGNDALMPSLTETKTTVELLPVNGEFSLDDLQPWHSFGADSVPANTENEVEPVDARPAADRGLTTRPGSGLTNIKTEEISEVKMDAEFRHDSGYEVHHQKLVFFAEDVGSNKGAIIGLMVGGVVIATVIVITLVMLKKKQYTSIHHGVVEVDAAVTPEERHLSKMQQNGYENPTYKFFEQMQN

**Q.** Which Drug uptake [1] does the source give for `COc1ccc2nc(-c3ccc([18F])cc3)sc2c1` here?
**A.** 6.7 % ID/g

**Q.** What about the Drug uptake [2] of the same molecule?
**A.** 1.3 %ID

**Q.** What about the Drug uptake [3] of the same molecule?
**A.** 0.07 %ID

**Q.** What about the Drug uptake [4] of the same molecule?
**A.** 19.9 %ID

**Q.** What about the Drug uptake [5] of the same molecule?
**A.** 0.56 %ID

**Q.** And the Drug uptake [6]?
**A.** 9.9 % ID/g

**Q.** And the Drug uptake [7]?
**A.** 0.2 %ID

**Q.** And the Drug uptake [8]?
**A.** 5.12 % ID/g

**Q.** And the Drug uptake [9]?
**A.** 4.1 % ID/g

**Q.** What about the Drug uptake [10] of the same molecule?
**A.** 4.4 %ID

**Q.** And the Drug uptake [11]?
**A.** 14.2 % ID/g

**Q.** And the Drug uptake [12]?
**A.** 13.9 % ID/g

**Q.** What about the Drug uptake [13] of the same molecule?
**A.** 8.6 %ID

**Q.** And the Drug uptake [14]?
**A.** 2 % ID/g

**Q.** And the Drug uptake [15]?
**A.** 9.4 %ID

**Q.** What about the Drug uptake [16] of the same molecule?
**A.** 0.1 %ID

**Q.** And the Drug uptake [17]?
**A.** 0.6 %ID

**Q.** And the Drug uptake [18]?
**A.** 5.1 % ID/g

**Q.** What about the Drug uptake [19] of the same molecule?
**A.** 2.1 % ID/g

**Q.** What about the Drug uptake [20] of the same molecule?
**A.** 0.6 % ID/g

**Q.** What about the Drug uptake [21] of the same molecule?
**A.** 0.2 %ID

**Q.** And the Drug uptake [22]?
**A.** 1.57 %ID

**Q.** And the Drug uptake [23]?
**A.** 1.2 %ID

**Q.** And the Drug uptake [24]?
**A.** 1.7 % ID/g

**Q.** And the Drug uptake [25]?
**A.** 13.6 %ID

**Q.** And the Drug uptake [26]?
**A.** 9.9 % ID/g

**Q.** And the Drug uptake [27]?
**A.** 0.68 % ID/g

**Q.** And the Drug uptake [28]?
**A.** 3.9 % ID/g

**Q.** And the Drug uptake [29]?
**A.** 0.8 %ID

**Q.** And the Drug uptake [30]?
**A.** 16.9 %ID

**Q.** What about the Drug uptake [31] of the same molecule?
**A.** 8.4 %ID

**Q.** And the Drug uptake [32]?
**A.** 0.43 % ID/g

**Q.** What about the Drug uptake [33] of the same molecule?
**A.** 1.1 %ID

**Q.** And the Drug uptake [34]?
**A.** 0.13 %ID

**Q.** And the Drug uptake [35]?
**A.** 4.9 %ID

**Q.** And the Drug uptake [36]?
**A.** 0.4 % ID/g

**Q.** What about the Drug uptake [37] of the same molecule?
**A.** 34.3 %ID

**Q.** Which Ki [38] does the source give for `Cc1ccc2nc(-c3ccc(F)cc3)sc2c1` here?
**A.** 5.7 nM

**Q.** For `Oc1cc(O)c2sc(-c3ccc(F)cc3)nc2c1`, which Ki [38] is on record?
**A.** 776 nM

**Q.** With `COc1ccc2nc(-c3ccc(F)cc3)sc2c1` as the molecule, how does the Ki [38] read?
**A.** 2.2 nM
